Data set [1] can be described thus: High-throughput metabolic stability assay, human liver microsomes. It counts as in vitro ADME. To be noted: predicted from in vitro metabolic stability. Summed up:
(§1)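 Predicted hepatic metabolic clearance from a high-throughput metabolic stability assay. Systems: pooled human, rat or mouse liver microsomes, or freshly harvested rat hepatocytes. Output is predicted blood clearance (CLb) in L h−1 kg−1.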

The nature of data set [2]: High-throughput metabolic stability assay, mouse liver microsomes. Type of data set: in vitro ADME. To be noted: predicted from in vitro metabolic stability. The procedure, abridged: as §1
Data set [3] has as its system freshly harvested rat hepatocytes (rHep). As to the kind of experiment: High-throughput metabolic stability assay, rat hepatocytes. Particulars: predicted from in vitro metabolic stability. It counts as in vitro ADME. Summed up:
as §1

Data set [4] in a line: Bidirectional Caco2 permeability assay. Type of data set: in vitro ADME. To be noted: human, Caco-2.
The test system of the next data set is Caco2. The experiment in a line: Bidirectional Caco2 permeability assay. Type of data set: in vitro ADME. To be noted: Caco2, P app B–A/P app A–B.
Data set [5] is described as follows: High-throughput metabolic stability assay, rat liver microsomes. Type of data set: in vitro ADME. To be noted: predicted from in vitro metabolic stability. Summed up:
as §1

The next data set in a line: Hydrolytic stability. It counts as physicochemical. The procedure, abridged: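 Test compound stirred for 24 hours in buffers: pH 2.0 and pH 4.5 citrate, pH 6.5 and pH 7.4 phosphate-buffered saline, pH 8.0 sodium borate. Hydrolytic stability is expressed as percent test compound recovered at 24 h.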

As to `N=S(=O)(c1ccccc1)N1CCCCC1` (stereo not shown) [2 a, 1 ‐(S‐Phenylsulfonimidoyl)piperidine], the “CLb hLMs (predicted blood clearance)” value in data set [1] is 0.67 mL/min/kg. In addition, the “CLb mLMs (predicted blood clearance)” value in data set [2] was 18.3 mL/min/kg. For the same molecule, the “CLb rHep (predicted blood clearance)” value in data set [3] is 60 mL/min/kg. The molecule also returned a Papp A→B in data set [4] of 37.8 ×10⁻⁶ cm/s. Also, the efflux ratio in data set [4] was 0.59; in the data set with Caco2, “no evidence of efflux”. Also, the “CLb rLMs (predicted blood clearance)” value in data set [5] is 50 mL/min/kg. For the same molecule, the “Recovered test compound (hydrolytic stability)” value in “Hydrolytic stability” (all tested pH values (2.0–8.0), 24 hours with stirring) is given as 100%. The recovery at 24 h came out at 100% in the data set “Hydrolytic stability” (citrate buffer, pH 2); 100% in “Hydrolytic stability” (citrate buffer, pH 4.5); 100% in the data set “Hydrolytic stability” (phosphate-buffered saline, pH 6.5); 100% in the data set “Hydrolytic stability” (phosphate-buffered saline, pH 7.4); 100% in “Hydrolytic stability” (sodium borate buffer, pH 8).

These data come from PMC5698725 (Chemistry (Weinheim an Der Bergstrasse, Germany), 2017).
